Measured values from different studies.
Protocols differ between the studies behind these lines.
Target: Serine/threonine-protein kinase D1 (PRKD1, Homo sapiens, UniProt Q15139)
Sequence (Q15139 1-912, as in one of the studies): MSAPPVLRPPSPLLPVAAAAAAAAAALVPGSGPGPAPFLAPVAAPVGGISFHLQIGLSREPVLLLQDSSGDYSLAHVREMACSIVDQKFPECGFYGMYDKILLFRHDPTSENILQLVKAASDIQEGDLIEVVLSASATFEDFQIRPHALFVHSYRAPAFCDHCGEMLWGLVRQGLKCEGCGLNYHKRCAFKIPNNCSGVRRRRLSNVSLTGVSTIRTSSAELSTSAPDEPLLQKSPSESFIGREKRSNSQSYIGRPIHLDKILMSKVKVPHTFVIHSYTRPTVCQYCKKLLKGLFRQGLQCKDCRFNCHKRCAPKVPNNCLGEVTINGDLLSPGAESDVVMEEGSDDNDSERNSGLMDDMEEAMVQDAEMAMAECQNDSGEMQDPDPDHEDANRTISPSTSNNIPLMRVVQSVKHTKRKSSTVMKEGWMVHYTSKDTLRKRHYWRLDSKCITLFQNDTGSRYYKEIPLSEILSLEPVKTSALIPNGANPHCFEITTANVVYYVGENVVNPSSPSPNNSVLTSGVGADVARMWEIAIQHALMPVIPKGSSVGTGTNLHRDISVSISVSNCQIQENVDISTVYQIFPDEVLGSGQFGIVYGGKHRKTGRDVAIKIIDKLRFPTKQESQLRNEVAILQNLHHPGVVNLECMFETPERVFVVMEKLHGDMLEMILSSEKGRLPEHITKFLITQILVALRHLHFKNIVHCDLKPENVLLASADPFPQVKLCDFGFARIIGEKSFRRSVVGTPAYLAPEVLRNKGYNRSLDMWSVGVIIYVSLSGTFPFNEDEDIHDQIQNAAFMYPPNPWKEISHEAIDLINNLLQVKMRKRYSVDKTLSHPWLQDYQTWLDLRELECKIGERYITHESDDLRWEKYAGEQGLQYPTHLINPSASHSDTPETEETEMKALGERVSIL

CNC(=O)[C@@H]1CC[C@@H](n2c(-c3ccc4cnccc4c3)nc3ccc(C(=O)NCc4cccc(C(N)=O)c4)cc32)C1
remaining binding (binding; competition with immobilised ligand; 1 µM): 100%

Cc1cc(NC(=O)c2cccc(S(F)(F)(F)(F)F)c2)cc(-n2ccn3nc(-c4cccnc4)cc23)c1
remaining binding (cell-free assay; competition with immobilised ligand; 1 µM): 100%

Cc1cnn2ncc(-c3ccnc(N(C)C)n3)c2c1
remaining binding (binding; 1 µM): 95%

O=C(Nc1c[nH]nc1C(=O)NC1CCNCC1)c1cc(F)cc(F)c1
remaining binding (binding; competition with immobilised ligand; 1 µM): 94%

C[C@@H](c1ccc(-n2cnc3c(N)ncnc32)cc1)N1CCc2nn(C)c(Cc3ccccc3)c2C1=O
remaining binding (binding; competition with immobilised ligand; 0.1 µM): 48%

CO[C@@H](C)c1c(Nc2ccc([C@H](N(C)C(=O)C3CCS(=O)(=O)CC3)C(F)(F)F)cc2)cnc2cc(Cl)nn12
remaining binding (cell-free assay; competition with immobilised ligand; 1 µM): 100%

c1cncc(-c2cccc(Nc3nccc(NC4CCCCC4)n3)c2)c1
remaining binding (binding; competition with immobilised ligand; 10 µM): 11%

CN(C)c1nccc(-c2cnc3ncccn23)n1
remaining binding (binding; 1 µM): 61%

O=C1NC(c2ccccn2)Sc2ccccc21 (centres unmarked)
remaining binding (cell-free assay; competition with immobilised ligand; 1 µM): 100%

C=CC(=O)N1CCC(C(=O)NCC(=O)N2CCN(c3nc(-c4cnc(N)nc4C(F)F)nc(N4CCOCC4)n3)CC2)CC1
remaining binding (binding; competition with immobilised ligand; 1 µM): 90%

CCN1CCN(Cc2ccc(C(=O)Nc3ccc(C)c(Oc4ccc5c(c4)CC(=O)N5)c3)cc2C(F)(F)F)CC1
remaining binding (binding; competition with immobilised ligand; 1 µM): 96%

COCCOc1nc(-c2ccc(Cl)nc2)nc2c1CN(C(=O)c1ncn3ccccc13)CC2
remaining binding (cell-free assay; competition with immobilised ligand; 0.1 µM): 90%

N[C@H]1CCN(c2nccc(-c3cnn4ncccc34)n2)C1
remaining binding (binding; 1 µM): 65%

CC1=C(C#N)C(c2ccc3c(c2)c(NC(=O)c2ccccc2C)nn3C)C(C#N)=C(C)N1
remaining binding (cell-free assay; competition with immobilised ligand; 1 µM): 92%

C[C@@H]1CCN(c2nccc(-c3cnn4ncccc34)n2)C1
remaining binding (binding; 1 µM): 100%

O=C(c1ccc(Nc2nccc(-c3cc4ccccc4s3)n2)cc1)N1CCC(N2CCCC2)CC1
remaining binding (binding; competition with immobilised ligand; 1 µM): 64%

CN(CCCC(F)(F)F)c1nccc(-c2cnn3ncccc23)n1
remaining binding (binding; 1 µM): 95%

O=C(c1ccc(Nc2ncc(Cl)c(-c3ccc(Cl)s3)n2)cc1)N1CCC(N2CCCC2)CC1
remaining binding (binding; competition with immobilised ligand; 1 µM): 32%

CN(c1nccc(-c2cnn3ncccc23)n1)C1CC1
remaining binding (binding; 1 µM): 100%

C[C@@]1(Cc2ccc(C#N)cc2)C(=O)N(c2cc(Cl)cc(Cl)c2)c2ncc(C(=O)NC3(c4nc(C5CCC5)no4)CC3)n21
remaining binding (cell-free assay; competition with immobilised ligand; 1 µM): 86%
